The M2OR odorant receptor database
Where a chain is given by its changes, count along the chain named.

Key:
Conditions in all cases: stereoisomer not certain
OR1D5 (Homo sapiens) = target: T1, OR1D5 (Homo sapiens) (UniProt P58170)
T1 sequence (whole entry): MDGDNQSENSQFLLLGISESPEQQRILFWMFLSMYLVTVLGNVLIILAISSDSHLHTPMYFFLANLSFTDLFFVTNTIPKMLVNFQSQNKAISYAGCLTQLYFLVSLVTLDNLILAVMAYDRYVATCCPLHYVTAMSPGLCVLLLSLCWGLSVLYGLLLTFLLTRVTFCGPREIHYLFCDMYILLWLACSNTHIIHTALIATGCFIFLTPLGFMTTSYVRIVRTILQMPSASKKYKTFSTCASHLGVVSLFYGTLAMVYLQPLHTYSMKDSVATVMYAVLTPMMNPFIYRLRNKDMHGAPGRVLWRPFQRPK
Outline: (§1)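 Transient luciferase assays in mammalian cell lines were common, though methods varied by source. The values come from published papers and their supplementary material, with extra details from the original authors when needed. Responsive refers to a measured signal the original authors judged statistically different from baseline, and non-responsive (inactive) to the remainder.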

OR1E1 (Homo sapiens) = target: T2, OR1E1 (Homo sapiens) (UniProt P30953)
T2 sequence (whole entry): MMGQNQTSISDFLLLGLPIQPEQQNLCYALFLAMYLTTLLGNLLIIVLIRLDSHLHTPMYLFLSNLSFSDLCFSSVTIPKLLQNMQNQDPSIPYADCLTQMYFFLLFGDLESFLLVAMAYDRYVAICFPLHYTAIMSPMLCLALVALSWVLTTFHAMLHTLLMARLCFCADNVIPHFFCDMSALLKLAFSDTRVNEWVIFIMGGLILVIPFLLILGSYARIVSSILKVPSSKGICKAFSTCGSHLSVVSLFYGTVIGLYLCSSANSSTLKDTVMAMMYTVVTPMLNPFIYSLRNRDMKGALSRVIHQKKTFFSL
Outline: as §1

OR1E2 (Homo sapiens) = target: T3, OR1E2 (Homo sapiens) (UniProt P47887)
T3 sequence (whole entry): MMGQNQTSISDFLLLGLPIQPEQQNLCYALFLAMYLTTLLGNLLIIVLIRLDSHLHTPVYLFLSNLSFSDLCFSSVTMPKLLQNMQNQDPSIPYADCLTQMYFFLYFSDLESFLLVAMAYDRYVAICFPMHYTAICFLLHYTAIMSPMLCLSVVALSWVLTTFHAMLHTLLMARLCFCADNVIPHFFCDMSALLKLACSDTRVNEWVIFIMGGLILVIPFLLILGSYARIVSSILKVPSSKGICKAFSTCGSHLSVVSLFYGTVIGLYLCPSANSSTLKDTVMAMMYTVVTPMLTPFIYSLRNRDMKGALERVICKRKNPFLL
Outline: as §1

OR1E2 = system: T4, OR1E2
T4 sequence (whole entry): T3 sequence (whole entry) with C27R
Outline: as §1

OR1F1 (Homo sapiens) = target: T5, OR1F1 (Homo sapiens) (UniProt O43749)
T5 sequence (whole entry): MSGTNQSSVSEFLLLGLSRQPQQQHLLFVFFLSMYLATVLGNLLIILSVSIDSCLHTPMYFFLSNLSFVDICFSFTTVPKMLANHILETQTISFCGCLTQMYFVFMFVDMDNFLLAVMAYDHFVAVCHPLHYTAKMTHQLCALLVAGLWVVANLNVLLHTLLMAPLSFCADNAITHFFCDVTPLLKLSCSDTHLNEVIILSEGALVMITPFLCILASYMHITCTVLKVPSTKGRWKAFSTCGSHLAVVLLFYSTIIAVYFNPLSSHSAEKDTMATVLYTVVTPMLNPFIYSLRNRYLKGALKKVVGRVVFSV
Outline: as §1

OR1F12P (Homo sapiens) = target: T6, OR1F12P (Homo sapiens) (UniProt Q8NHA8)
T6 sequence (whole entry): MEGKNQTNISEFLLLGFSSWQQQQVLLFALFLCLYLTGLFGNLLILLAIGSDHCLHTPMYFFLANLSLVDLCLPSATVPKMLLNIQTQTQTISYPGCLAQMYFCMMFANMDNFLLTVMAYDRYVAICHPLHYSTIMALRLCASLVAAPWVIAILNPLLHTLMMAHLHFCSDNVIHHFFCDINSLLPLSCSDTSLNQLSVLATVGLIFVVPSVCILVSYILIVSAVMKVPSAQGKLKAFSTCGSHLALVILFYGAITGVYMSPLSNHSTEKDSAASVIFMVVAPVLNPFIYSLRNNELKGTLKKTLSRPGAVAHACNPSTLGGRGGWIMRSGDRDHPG
Outline: as §1

OR1F1 = system: T7, OR1F1
T7 sequence (whole entry): T5 sequence (whole entry) with F75S
Outline: as §1

OR1G1 (Homo sapiens) = target: T8, OR1G1 (Homo sapiens) (UniProt P47890)
T8 sequence (whole entry): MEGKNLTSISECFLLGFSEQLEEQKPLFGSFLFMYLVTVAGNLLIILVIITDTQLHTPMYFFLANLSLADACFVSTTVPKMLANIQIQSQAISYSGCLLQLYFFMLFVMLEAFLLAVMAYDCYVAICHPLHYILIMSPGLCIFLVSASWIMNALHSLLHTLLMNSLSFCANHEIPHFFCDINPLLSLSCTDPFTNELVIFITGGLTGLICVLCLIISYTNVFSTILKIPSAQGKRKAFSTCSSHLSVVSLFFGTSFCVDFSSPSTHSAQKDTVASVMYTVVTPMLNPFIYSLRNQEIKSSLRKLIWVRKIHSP
Outline: as §1

OR1I1 (Homo sapiens) = target: T9, OR1I1 (Homo sapiens) (UniProt O60431)
T9 sequence (whole entry): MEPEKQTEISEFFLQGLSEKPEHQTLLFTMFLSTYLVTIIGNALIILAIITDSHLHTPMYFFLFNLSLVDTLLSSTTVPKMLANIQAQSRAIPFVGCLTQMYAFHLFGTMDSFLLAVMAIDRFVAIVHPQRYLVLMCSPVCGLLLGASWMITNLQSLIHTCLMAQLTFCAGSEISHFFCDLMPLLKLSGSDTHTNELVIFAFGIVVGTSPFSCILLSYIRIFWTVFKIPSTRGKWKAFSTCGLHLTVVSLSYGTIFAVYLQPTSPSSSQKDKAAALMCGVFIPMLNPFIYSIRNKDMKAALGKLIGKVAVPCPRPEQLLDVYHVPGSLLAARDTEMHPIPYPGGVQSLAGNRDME
Outline: as §1

OR1J1 (Homo sapiens) = target: T10, OR1J1 (Homo sapiens) (UniProt Q8NGS3)
T10 sequence (whole entry): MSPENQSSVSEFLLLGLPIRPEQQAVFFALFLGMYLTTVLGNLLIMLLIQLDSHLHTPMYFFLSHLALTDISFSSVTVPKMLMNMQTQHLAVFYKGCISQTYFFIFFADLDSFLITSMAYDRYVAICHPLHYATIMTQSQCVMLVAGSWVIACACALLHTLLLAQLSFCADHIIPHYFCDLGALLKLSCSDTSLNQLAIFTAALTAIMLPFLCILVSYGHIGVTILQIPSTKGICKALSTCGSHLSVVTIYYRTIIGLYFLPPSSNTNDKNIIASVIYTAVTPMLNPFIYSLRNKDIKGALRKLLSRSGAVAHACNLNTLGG
Outline: as §1

OR1J2 (Homo sapiens) = target: T11, OR1J2 (Homo sapiens) (UniProt Q8NGS2)
T11 sequence (whole entry): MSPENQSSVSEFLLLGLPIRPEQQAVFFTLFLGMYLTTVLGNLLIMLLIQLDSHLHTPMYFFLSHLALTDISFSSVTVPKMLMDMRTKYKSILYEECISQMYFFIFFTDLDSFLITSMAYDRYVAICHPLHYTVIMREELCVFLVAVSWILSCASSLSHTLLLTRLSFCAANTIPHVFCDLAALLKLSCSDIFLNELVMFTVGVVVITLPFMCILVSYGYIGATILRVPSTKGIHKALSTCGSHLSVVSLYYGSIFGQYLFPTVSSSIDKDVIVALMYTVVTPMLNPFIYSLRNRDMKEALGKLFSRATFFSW
Outline: as §1

OR1J4 (Homo sapiens) = target: T12, OR1J4 (Homo sapiens) (UniProt Q8NGS1)
T12 sequence (whole entry): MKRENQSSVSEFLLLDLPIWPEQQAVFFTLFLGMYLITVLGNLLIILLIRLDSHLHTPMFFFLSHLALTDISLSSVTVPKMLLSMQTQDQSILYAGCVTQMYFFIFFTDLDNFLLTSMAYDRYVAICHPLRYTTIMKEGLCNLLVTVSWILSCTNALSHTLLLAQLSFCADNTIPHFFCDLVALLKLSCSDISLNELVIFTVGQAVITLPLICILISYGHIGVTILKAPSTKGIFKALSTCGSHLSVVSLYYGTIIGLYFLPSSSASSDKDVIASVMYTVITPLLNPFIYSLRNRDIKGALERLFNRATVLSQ
Outline: as §1

OR1K1 (Homo sapiens) = target: T13, OR1K1 (Homo sapiens) (UniProt Q8NGR3)
T13 sequence (whole entry): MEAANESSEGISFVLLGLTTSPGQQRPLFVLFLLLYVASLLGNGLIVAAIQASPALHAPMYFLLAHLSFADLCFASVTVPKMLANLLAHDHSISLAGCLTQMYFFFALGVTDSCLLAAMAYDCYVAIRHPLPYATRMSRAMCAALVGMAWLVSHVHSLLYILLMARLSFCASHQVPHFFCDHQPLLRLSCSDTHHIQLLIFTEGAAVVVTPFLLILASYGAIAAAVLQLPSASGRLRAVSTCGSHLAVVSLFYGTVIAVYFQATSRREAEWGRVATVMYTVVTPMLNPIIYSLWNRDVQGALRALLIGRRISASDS
Outline: as §1

OR1L1 = system: T14, OR1L1
T14 sequence (whole entry): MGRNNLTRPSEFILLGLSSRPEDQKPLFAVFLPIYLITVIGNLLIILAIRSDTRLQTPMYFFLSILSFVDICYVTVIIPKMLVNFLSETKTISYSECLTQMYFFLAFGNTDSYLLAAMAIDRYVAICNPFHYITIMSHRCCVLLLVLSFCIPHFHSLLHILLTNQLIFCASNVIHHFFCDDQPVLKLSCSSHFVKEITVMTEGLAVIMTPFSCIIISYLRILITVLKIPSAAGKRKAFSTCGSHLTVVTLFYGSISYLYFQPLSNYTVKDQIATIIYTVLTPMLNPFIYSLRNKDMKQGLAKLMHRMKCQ
Outline: as §1

OR1D4 (Homo sapiens) = target: T15, OR1D4 (Homo sapiens) (UniProt P47884)
T15 sequence (whole entry): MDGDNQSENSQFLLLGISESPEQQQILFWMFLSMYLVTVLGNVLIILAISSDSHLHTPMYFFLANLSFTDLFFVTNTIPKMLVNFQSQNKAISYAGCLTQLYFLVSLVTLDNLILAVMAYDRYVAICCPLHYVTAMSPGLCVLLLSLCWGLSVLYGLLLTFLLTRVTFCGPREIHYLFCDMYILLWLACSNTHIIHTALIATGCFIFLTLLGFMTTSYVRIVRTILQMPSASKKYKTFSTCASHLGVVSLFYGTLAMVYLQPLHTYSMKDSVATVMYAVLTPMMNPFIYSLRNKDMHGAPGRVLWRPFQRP
Outline: as §1

OR1L1 (Homo sapiens) = target: T16, OR1L1 (Homo sapiens) (UniProt Q8NH94)
T16 sequence (whole entry): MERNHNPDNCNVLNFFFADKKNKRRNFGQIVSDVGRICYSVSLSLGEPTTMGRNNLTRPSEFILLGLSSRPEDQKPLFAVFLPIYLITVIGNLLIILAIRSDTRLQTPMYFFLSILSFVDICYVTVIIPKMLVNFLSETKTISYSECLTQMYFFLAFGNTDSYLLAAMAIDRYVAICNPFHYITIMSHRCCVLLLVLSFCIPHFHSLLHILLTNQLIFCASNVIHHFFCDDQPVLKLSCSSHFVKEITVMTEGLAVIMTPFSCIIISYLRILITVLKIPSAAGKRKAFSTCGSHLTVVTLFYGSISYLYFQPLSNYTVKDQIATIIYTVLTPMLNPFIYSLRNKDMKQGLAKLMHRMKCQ
Outline: as §1

Measured: odorant receptor agonist call

CCC1OC(=O)C(O)=C1C (stereo not drawn)
not listed: OR1D4 (Homo sapiens) | OR1L1 (Homo sapiens)
inactive: all other assays above

CC(CO)CS (stereo not drawn)
not listed: OR1E2 | OR1F1 | OR1L1
inactive: all other assays above

CCCCCC1C(=O)CCC1CC(=O)OC (stereo not drawn)
active: OR1G1 (Homo sapiens)

CCCCC1CCC(=O)O1 (stereo not drawn)
inactive: OR1G1 (Homo sapiens)

CCCCCCCCCC(=O)OC
active: OR1G1 (Homo sapiens)

Cc1ccc(C(C)C)c(O)c1
active: OR1G1 (Homo sapiens)

CC(C)=CCCC(C)CC=O (stereo not drawn)
active: OR1G1 (Homo sapiens)

CCCCC(S)C(C)CO (stereo not drawn)
active: OR1J4 (Homo sapiens)
not listed: OR1E2 | OR1F1 | OR1L1
inactive: all other assays above

CCC(S)C(C)CO (stereo not drawn)
not listed: OR1E2 | OR1F1 | OR1L1
inactive: all other assays above

CCCCCC(=O)OCC
inactive: OR1G1 (Homo sapiens)

CC1=C(O)C(=O)C(C)O1 (stereo not drawn)
not listed: OR1D4 (Homo sapiens) | OR1L1 (Homo sapiens)
inactive: all other assays above

Cc1cnc(C)c(C)n1
not listed: OR1D4 (Homo sapiens) | OR1L1 (Homo sapiens)
inactive: all other assays above

Cc1occc(=O)c1O
active: OR1G1 (Homo sapiens)

CCCCC(O)CCC (stereo not drawn)
active: OR1G1 (Homo sapiens)

CC(C)(C)C1CCCCC1OCCCCO (stereo not drawn)
inactive: OR1G1 (Homo sapiens)

CC1=NC(C)C(C)S1 (stereo not drawn)
not listed: OR1D4 (Homo sapiens) | OR1L1 (Homo sapiens)
inactive: all other assays above

CC1=CCC2CC1C2(C)C (stereo not drawn)
inactive: OR1G1 (Homo sapiens)

CCCCCC(S)C(C)CO (stereo not drawn)
not listed: OR1E2 | OR1F1 | OR1L1
inactive: all other assays above

Cc1ccc(C(C)C)cc1O
inactive: OR1G1 (Homo sapiens)

CC1=C(O)C(=O)OC1C (stereo not drawn)
not listed: OR1D4 (Homo sapiens) | OR1L1 (Homo sapiens)
inactive: all other assays above
